Experimental data reported in publication PMC11008256 (Cell reports. Physical science, 2024).
Structures can show the parent of a compound that is named as a salt. Ends that are not written are not given here. Peptide text beside a SMILES is read from it.

Key:
K. pneumoniae NTUH K2044 [1] = experiment: Antimicrobial activity, broth microdilution MIC; assay type: cell-based, Klebsiella pneumoniae; conditions: LB used for MIC testing to determine dosage for skin model
In short: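 Log-phase cells (an overnight LB culture diluted 1:100 in MHB at 37°C) seeded at 1 × 10^6 CFU mL-1 in LB for skin-model dosing, rather than the usual MHB. Peptide and polymyxin B control prepared in BSA buffer and tested at 0.0625–128 µmol L-1. Growth read as OD600; three independent replicates.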

Human red blood cells = experiment: Hemolytic activity assay; assay type: cell-based; conditions: 1 to 128 μmol L^−1, 4 h room temperature, absorbance 405 nm
K. pneumoniae NTUH K2044 [2] = experiment: Skin abscess mouse model; assay type: in vivo, female CD-1 mice; conditions: single topical dose at MIC, monitored 4 days, n = 6
[3] = Peptide:polysaccharide aggregation assay; design: species or system Klebsiella pneumoniae; conditions: 100 μmol L^−1 peptide, 300 μg mL^−1 polysaccharide
In short: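 Polysaccharide hot-phenol-extracted from an overnight LB culture (60 min, 68°C; chloroform; ethanol precipitation) and quantified by uronic acid assay. Mixed with peptide in 10 mM potassium phosphate, then immediately spun 15,600 rpm for 15 min. Pellets resuspended in water, run on 4–8% bis-tris SDS-PAGE beside 2 µg purified polysaccharide, and Alcian blue-stained. Band density measured with the no-peptide control subtracted as background. Triplicate; ±SEM.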

[4] = tested on: pre-formed biofilms of K. pneumoniae NTUH K2044; experiment: Biofilm eradication; assay type: cell-based, Klebsiella pneumoniae; conditions: 60 μmol L^−1, 24 h
In short: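 Overnight NTUH K2044 culture diluted to OD600 0.5 in TSB + 0.5% glucose. Biofilms grown 24 h at 37°C static in 35 mm dishes. Peptide diluted in BSA buffer (0.2% BSA, 0.01% acetic acid) plus MHB; untreated control received buffer plus MHB. Treatment 24 h at 37°C static. Dispersed cells and PBS-washed (×3), PBS-resuspended biofilm plated for CFU mL-1. ±SEM; one-way ANOVA with Dunnett versus untreated.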

[5] = tested on: K. pneumoniae NTUH K2044 biofilm matrix polysaccharides; experiment: Confocal microscopy imaging of biofilm polysaccharide matrix; assay type: cell-based, Klebsiella pneumoniae

Row | Compound | MIC used as dose for skin model (K. pneumoniae NTUH K2044 [1]) [µM] | hemolysis (Human red blood cells) | mouse weight changes, skin damage (proxy of toxicity) (K. pneumoniae NTUH K2044 [2]) | aggregation with extracellular polysaccharides (in words) [3] | biofilm and dispersed CFU mL^−1 [4] | effect on biofilm polysaccharide matrix (confocal) ([5]; 15 μmol L^−1, 24 h, concanavalin A Texas red stain) | effect on biofilm polysaccharide matrix (confocal) ([5]; 60 μmol L^−1, 24 h)
1 | RRIRPRPPRLPRPRPRPLPFPRPGPRPIPRPLPFP [Bac7 (1–35)] | 2 | limited ability to lyse red blood cells | No variations in weight, damage to the skin tissue, or other harmful consequences |  |  |  | 
2 | CC[C@H](C)CCCCC(=O)N[C@@H](CCN)C(=O)N[C@H](C(=O)N[C@@H](CCN)C(=O)N[C@H]1CCNC(=O)[C@H]([C@@H](C)O)NC(=O)[C@H](CCN)NC(=O)[C@H](CCN)NC(=O)[C@H](CC(C)C)NC(=O)[C@@H](Cc2ccccc2)NC(=O)[C@H](CCN)NC1=O)[C@@H](C)O [polymyxin B, polymyxin B sulfate, reference compound] (HELM PEPTIDE1{[CC[C@H](C)CCCCC(=O)[*:2]].[Dab].T.[Dab].[Dab].[Dab].[dF].L.[Dab].[Dab].T}$PEPTIDE1,PEPTIDE1,5:R3-11:R2$$$V2.0; N-terminus assumed; bridges inferred) | 1 |  | No variations in weight, damage to the skin tissue, or other harmful consequences |  |  |  | 
3 | PRPIPRPLPFPRPGPRPIPRPLPFPRPGPRPIPRP [Bac7 (24–59)] |  |  |  | highest aggregation potential | did not significantly change | drop in overall height (30 μm) and moderate change in the polysaccharide matrix | polysaccharide matrix loss from the upper layers of the biofilm
